# Measured values reported in ChEMBL document CHEMBL1649552 (2009).
# Key:
# Assay type in all cases: functional
# Pseudomonas aeruginosa [1] = assay: Antibacterial activity against Pseudomonas aeruginosa assessed as resistant isolates by CLSI M100-S17 method in presence of Tazobactam
# Procedure, shortened: (§1)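 Clinical isolates were tested by CLSI broth microdilution in frozen, in-house-prepared 96-well panels of the test agent and comparator agents. MICs were read and classed as susceptible, intermediate or resistant using CLSI M100-S17 breakpoints. The value is the share of isolates in each category.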
# Serratia marcescens [2] = assay: Antibacterial activity against Serratia marcescens by CLSI M100-S17 method in presence of Tazobactam
# Procedure, shortened: (§2)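 CLSI broth microdilution on clinical isolates, using frozen in-house-prepared panels of test and comparator agents. MICs were read after 20 to 24 h incubation at 35°C in ambient air. Susceptible/intermediate categories were assigned by CLSI M100-S17 guidelines.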
# Acinetobacter baumannii [3] = assay: Antibacterial activity against Acinetobacter baumannii assessed as susceptible isolates by CLSI M100-S17 method in presence of Tazobactam; procedure, shortened: as §2
# [4] = system: Stenotrophomonas maltophilia; assay: Antibacterial activity against Stenotrophomonas maltophilia by CLSI M100-S17 method in presence of Tazobactam; procedure, shortened: as §2
# Acinetobacter baumannii [5] = assay: Antibacterial activity against Acinetobacter baumannii by CLSI M100-S17 method in presence of Tazobactam; procedure, shortened: as §2
# Klebsiella oxytoca [6] = assay: Antibacterial activity against Klebsiella oxytoca assessed as resistant isolates by CLSI M100-S17 method in presence of Tazobactam; procedure, shortened: as §1
# Klebsiella oxytoca [7] = assay: Antibacterial activity against Klebsiella oxytoca assessed as intermediate isolates by CLSI M100-S17 method in presence of Tazobactam; procedure, shortened: as §2
# Escherichia coli [8] = assay: Antibacterial activity against Escherichia coli assessed as intermediate isolates by CLSI M100-S17 method in presence of Tazobactam; procedure, shortened: as §2
# Serratia marcescens [9] = assay: Antibacterial activity against Serratia marcescens assessed as resistant isolates by CLSI M100-S17 method in presence of Tazobactam; procedure, shortened: as §1
# Enterobacter cloacae [10] = assay: Antibacterial activity against Enterobacter cloacae assessed as intermediate isolates by CLSI M100-S17 method in presence of Tazobactam; procedure, shortened: as §2
# Klebsiella pneumoniae [11] = assay: Antibacterial activity against Klebsiella pneumoniae assessed as resistant isolates by CLSI M100-S17 method in presence of Tazobactam; procedure, shortened: as §1
# Escherichia coli [12] = assay: Antibacterial activity against Escherichia coli by CLSI M100-S17 method in presence of Tazobactam; procedure, shortened: as §2
# Klebsiella pneumoniae [13] = assay: Antibacterial activity against Klebsiella pneumoniae assessed as intermediate isolates by CLSI M100-S17 method in presence of Tazobactam; procedure, shortened: as §2
# Pseudomonas aeruginosa [14] = assay: Antibacterial activity against Pseudomonas aeruginosa by CLSI M100-S17 method in presence of Tazobactam; procedure, shortened: as §2
# Proteus mirabilis [15] = assay: Antibacterial activity against Proteus mirabilis assessed as intermediate isolates by CLSI M100-S17 method in presence of Tazobactam; procedure, shortened: as §1
# Pseudomonas aeruginosa [16] = assay: Antibacterial activity against Pseudomonas aeruginosa assessed as susceptible isolates by CLSI M100-S17 method in presence of Tazobactam; procedure, shortened: as §2
# Klebsiella oxytoca [17] = assay: Antibacterial activity against Klebsiella oxytoca by CLSI M100-S17 method in presence of Tazobactam; procedure, shortened: as §2
# Enterobacter cloacae [18] = assay: Antibacterial activity against Enterobacter cloacae assessed as resistant isolates by CLSI M100-S17 method in presence of Tazobactam; procedure, shortened: as §1
# Klebsiella pneumoniae [19] = assay: Antibacterial activity against Klebsiella pneumoniae assessed as susceptible isolates by CLSI M100-S17 method in presence of Tazobactam; procedure, shortened: as §2
# Enterobacter cloacae [20] = assay: Antibacterial activity against Enterobacter cloacae by CLSI M100-S17 method in presence of Tazobactam; procedure, shortened: as §2
# Klebsiella oxytoca [21] = assay: Antibacterial activity against Klebsiella oxytoca assessed as susceptible isolates by CLSI M100-S17 method in presence of Tazobactam; procedure, shortened: as §2
# Enterobacter cloacae [22] = assay: Antibacterial activity against Enterobacter cloacae assessed as susceptible isolates by CLSI M100-S17 method in presence of Tazobactam; procedure, shortened: as §2
# Serratia marcescens [23] = assay: Antibacterial activity against Serratia marcescens assessed as susceptible isolates by CLSI M100-S17 method in presence of Tazobactam; procedure, shortened: as §2
# Serratia marcescens [24] = assay: Antibacterial activity against Serratia marcescens assessed as intermediate isolates by CLSI M100-S17 method in presence of Tazobactam; procedure, shortened: as §2
# Proteus mirabilis [25] = assay: Antibacterial activity against Proteus mirabilis by CLSI M100-S17 method in presence of Tazobactam; procedure, shortened: as §2
# Escherichia coli [26] = assay: Antibacterial activity against Escherichia coli assessed as susceptible isolates by CLSI M100-S17 method in presence of Tazobactam; procedure, shortened: as §2
# Escherichia coli [27] = assay: Antibacterial activity against Escherichia coli assessed as resistant isolates by CLSI M100-S17 method in presence of Tazobactam; procedure, shortened: as §1
# Acinetobacter baumannii [28] = assay: Antibacterial activity against Acinetobacter baumannii assessed as intermediate isolates by CLSI M100-S17 method in presence of Tazobactam; procedure, shortened: as §1
# Moraxella catarrhalis = assay: Antibacterial activity against Moraxella catarrhalis by CLSI M100-S17 method in presence of Tazobactam; procedure, shortened: as §2
# Pseudomonas aeruginosa [29] = assay: Antibacterial activity against Pseudomonas aeruginosa assessed as intermediate isolates by CLSI M100-S17 method in presence of Tazobactam; procedure, shortened: as §2
# Proteus mirabilis [30] = assay: Antibacterial activity against Proteus mirabilis assessed as susceptible isolates by CLSI M100-S17 method in presence of Tazobactam; procedure, shortened: as §2
# Klebsiella pneumoniae [31] = assay: Antibacterial activity against Klebsiella pneumoniae by CLSI M100-S17 method in presence of Tazobactam; procedure, shortened: as §2
compound,measurement,setting,value
CCN1CCN(C(=O)N[C@@H](C(=O)N[C@@H]2C(=O)N3[C@@H]2SC(C)(C)[C@@H]3C(=O)O)c2ccccc2)C(=O)C1=O [PIPERACILLIN],Activity,Pseudomonas aeruginosa [1],7.3%
same,MIC50,Serratia marcescens [2],2 µg/mL
same,MIC90,Serratia marcescens [2],8 µg/mL
same,Activity,Acinetobacter baumannii [3],76%
same,MIC50,[4],> 512 µg/mL
same,MIC90,[4],> 512 µg/mL
same,MIC50,Acinetobacter baumannii [5],4 µg/mL
same,MIC90,Acinetobacter baumannii [5],> 512 µg/mL
same,Activity,Klebsiella oxytoca [6],9%
same,Activity,Klebsiella oxytoca [7],1%
same,Activity,Escherichia coli [8],1%
same,Activity,Serratia marcescens [9],0.9%
same,Activity,Enterobacter cloacae [10],8.4%
same,Activity,Klebsiella pneumoniae [11],2%
same,MIC50,Escherichia coli [12],2 µg/mL
same,MIC90,Escherichia coli [12],4 µg/mL
same,Activity,Klebsiella pneumoniae [13],1.3%
same,MIC50,Pseudomonas aeruginosa [14],4 µg/mL
same,MIC90,Pseudomonas aeruginosa [14],64 µg/mL
same,Activity,Proteus mirabilis [15],0%
same,Activity,Pseudomonas aeruginosa [16],92.7%
same,MIC50,Klebsiella oxytoca [17],2 µg/mL
same,MIC90,Klebsiella oxytoca [17],16 µg/mL
same,Activity,Enterobacter cloacae [18],9%
same,Activity,Klebsiella pneumoniae [19],96.7%
same,MIC50,Enterobacter cloacae [20],2 µg/mL
same,MIC90,Enterobacter cloacae [20],64 µg/mL
same,Activity,Klebsiella oxytoca [21],90%
same,Activity,Enterobacter cloacae [22],82.6%
same,Activity,Serratia marcescens [23],94.4%
same,Activity,Serratia marcescens [24],4.7%
same,MIC50,Proteus mirabilis [25],2 µg/mL
same,MIC90,Proteus mirabilis [25],64 µg/mL
same,Activity,Escherichia coli [26],97.6%
same,Activity,Escherichia coli [27],1.4%
same,Activity,Acinetobacter baumannii [28],12%
same,MIC,Moraxella catarrhalis,≤ 1 µg/mL
same,MIC50,Moraxella catarrhalis,≤ 1 µg/mL
same,MIC90,Moraxella catarrhalis,≤ 1 µg/mL
same,Activity,Pseudomonas aeruginosa [29],0%
same,Activity,Proteus mirabilis [30],100%
same,MIC50,Klebsiella pneumoniae [31],2 µg/mL
same,MIC90,Klebsiella pneumoniae [31],8 µg/mL
